The record followed here is ChEMBL document CHEMBL3098044, “Inhibition of carbonic anhydrases from the extremophilic bacteria Sulfurihydrogenibium yellostonense (SspCA) and S. azorense (SazCA) with a new series of sulfonamides incorporating aroylhydrazone-, [1,2,4]triazolo[3,4-b][1,3,4]thiadiazinyl- or 2-(cyanophenylmethylene)-1,3,4-thiadiazol-3(2H)-yl …” (Bioorg Med Chem, 2014).

As usually defined, the Ki is a measure of affinity in units of concentration, obtained from inhibition or displacement.

The nature of experiment [1]: Inhibition of Sulfurihydrogenibium yellowstonense YO3AOP1 carbonic anhydrase preincubated for 15 mins by stopped-flow CO2 hydration assay. In a few lines: (§1)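 Initial rates of CA-catalysed CO2 hydration followed for 10–100 s with phenol red (0.2 mM) read at 557 nm, in 10–20 mM Hepes pH 7.5 with 20 mM Na2SO4 for ionic strength. CO2 1.7–17 mM. Inhibitors in water at 0.01 mM stock, diluted down to 0.01 nM. Enzyme and inhibitor preincubated at room temperature. Uncatalysed rates subtracted. Ki from non-linear least squares and Cheng–Prusoff, mean of at least three determinations.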

Experiment [2] is described as follows: Inhibition of Sulfurihydrogenibium azorense alpha-carbonic anhydrase preincubated for 15 mins by stopped-flow CO2 hydration assay. In a few lines:
as §1

In the case of `CC(=N\NC(=O)c1cccs1)/C(Cl)=N/Nc1ccc(S(N)(=O)=O)cc1`, the inhibition constant Ki turned out to be 6.4 nM in experiment [1] and 14.9 nM in experiment [2].
As for `CC(=O)C1=NN(c2ccc(S(N)(=O)=O)cc2)C(=C(C#N)C#N)S1`, the Ki in experiment [1] is 89.1 nM; in experiment [2], 116 nM.
On the same counts, the results for `CC(=N\NC(=O)c1ccc(Cl)cc1)/C(=N/Nc1ccc(S(N)(=O)=O)cc1)N1CCCCC1` are 80.6 nM and 8.1 nM.
The corresponding values for `CC(=N\NC(=O)c1cccs1)/C(=N/Nc1ccc(S(N)(=O)=O)cc1)S(=O)(=O)c1ccccc1` are 74.5 nM and 21.9 nM.
The corresponding values for `CC(=N\NC(=O)c1ccccc1)/C(Cl)=N/Nc1ccc(S(N)(=O)=O)cc1` are 6.2 nM and 24.3 nM.
`CC(=N\NC(=O)c1ccc(Cl)cc1)/C(Cl)=N/Nc1ccc(S(N)(=O)=O)cc1`: the Ki in experiment [1] came out at 51.1 nM; in experiment [2], 18.5 nM.
As to `CC(=N\NC(=O)c1cccs1)/C(=N/Nc1ccc(S(N)(=O)=O)cc1)N1CCCCC1`, the results for the Ki in experiment [1] and in experiment [2] were 20.5 nM and 0.77 nM, respectively.
The corresponding values for `CC(=N\NC(=O)c1ccccc1)/C(=N/Nc1ccc(S(N)(=O)=O)cc1)S(=O)(=O)c1ccccc1` are 42.9 nM and 94.5 nM.
As to `CC(=O)C1=NN(c2ccc(S(N)(=O)=O)cc2)/C(=C(\C#N)C(=O)Nc2ccc(S(N)(=O)=O)cc2)S1`, the Ki in experiment [1] was determined as 71 nM; in experiment [2] it was 101 nM.
On the same counts, the results for `COc1ccc(C(=O)N/N=C(C)/C(=N/Nc2ccc(S(N)(=O)=O)cc2)S(=O)(=O)c2ccccc2)cc1` are 78.2 nM and 169 nM.
The corresponding values for `Cc1nn2c(C)nnc2s/c1=N/Nc1ccc(S(N)(=O)=O)cc1` are 28.3 nM and 18.3 nM.
On the same counts, the results for `CC(=N\NC(=O)c1ccccc1)/C(=N/Nc1ccc(S(N)(=O)=O)cc1)N1CCCCC1` are 21.9 nM and 13.5 nM.
`CCOC(=O)/C(C#N)=C1\SC(C(C)=O)=NN1c1ccc(S(N)(=O)=O)cc1`: the figures for the Ki in experiment [1] and in experiment [2] were 38.7 nM and 193 nM, respectively.
Take `CC(=N\NC(=O)c1ccc(Cl)cc1)/C(=N/Nc1ccc(S(N)(=O)=O)cc1)S(=O)(=O)c1ccccc1`: the inhibitory constant (Ki) was 68.3 nM in experiment [1] and 59.1 nM in experiment [2].
On the same counts, the results for `CC(=O)Nc1nnc(S(N)(=O)=O)s1` [ACETAZOLAMIDE] are […] and 0.9 nM.
As for `CC(=O)C1=NN(c2ccc(S(N)(=O)=O)cc2)/C(=C(\C#N)C(=O)c2ccccc2)S1`, the inhibitory constant (Ki) turned out to be 76.8 nM in experiment [1] and 234 nM in experiment [2].
Take `Cc1nn2c(-c3ccccc3)nnc2s/c1=N/Nc1ccc(S(N)(=O)=O)cc1`: the inhibitory constant (Ki) in experiment [1] was 47.9 nM; in experiment [2], 9.7 nM.
The corresponding values for `COc1ccc(C(=O)N/N=C(C)/C(Cl)=N/Nc2ccc(S(N)(=O)=O)cc2)cc1` are 45.2 nM and 21.2 nM.
With `COc1ccc(C(=O)N/N=C(C)/C(=N/Nc2ccc(S(N)(=O)=O)cc2)N2CCCCC2)cc1`, the inhibition constant (Ki) was 62.8 nM in experiment [1] and 4 nM in experiment [2].
